# Screens as filed in PubChem BioAssay.
# Shown is part of a subset that was picked to be rich in hits.
# XBP1 UPR activ – activators of adaptive arm of unfolded protein response (XBP1). CHO-XBP1 luciferase reporter, IRE1-XBP1 UPR activation, luminescence; percent of tunicamycin response, DMSO as zero. activation, % at 20 µM. hit rate 0.33% among 330,000;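 active = versus positive control, 20 µM dose yields 30% or more activation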;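 note: 100% = tunicamycin at 10 µg/mL and 0% = DMSO only wells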
#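 Material: IRE1-XBP1 luciferase reporter CHO line / Quantity: one thousand reporter cells per well / Buffer or medium: F12 with 10% serum / Compound: 20 µM single concentration, DMSO 1% / Times: 6 h treatment, 37 °C / Detection: Steady-Glo luciferase glow luminescence, 10 min after reagent addition / Benchmarks: tunicamycin high, DMSO low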
# Bfl-1 A1 inh – inhibitors of the anti-apoptotic protein A1, read as caspase activation; MEF A1-2A-BIM cells, Caspase-Glo 3/7 luminescence, 3 h; percent of clofoctol response, vehicle zero; caspase activation, % (no concentration beside the values); hit rate 0.066% among 330,000; AID 2462;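 active = over half of replicate activation scores above 10%, or exactly half above 10 with the replicate mean above 10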
# UPR CHOP act – activators of apoptotic arm of unfolded protein response (CHOP) | CHO-CHOP luciferase reporter, UPR activation, luminescence; percent of tunicamycin response over DMSO baseline | activation, % at 10 µM | hit rate 0.34% among 330,000 | AID 449763;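 active = at 10 µM dose, activation of 40% or more, normalized to positive control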;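 note: 100% = tunicamycin at 10 µg/mL and 0% = DMSO alone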
#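 Test system: CHO-CHOP cells, stable luciferase reporter of PERK-eIF2a-CHOP signalling | Quantity: 500 CHO-CHOP cells per well | Buffer or medium: F12 plus 10% serum | Compound dosing: 10 µM single point, 0.5% DMSO | Schedule: 6 h compound treatment, 37 °C | Signal: Luciferase luminescence | Control set: Tunicamycin high control, DMSO low control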
# CHOP inh – blocks CHOP induction under ER stress; CHO-K1 CHOP-promoter luciferase, tunicamycin-induced, 15-18 h; hit rate 3.8% among 220,000; inhibition, % at 10 µM;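 active = compounds that reduced the stress-induced luciferase reporter signal by more than about 70% of percent inhibition, limit read from the data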;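 note: 0% = tunicamycin plus vehicle and 100% = wells without tunicamycin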
# * = called active by the depositor; ? = inconclusive; · = not tested or not shown.
SMILES,XBP1 UPR activ,Bfl-1 A1 inh,UPR CHOP act,CHOP inh
CCOC(=O)C(CCCCOc1cccc(CC)c1)C(=O)OCC,-2,0,4,71*
CC(C)(C)c1ccc(C(=O)N2CCCCCC2=O)cc1,-4,1,-7,89*
CCOC(=O)Cc1ccc(NCc2ccc(Cl)cc2)cc1,1,-1,0,78*
CC1=NN(c2ccccc2)C(=O)/C1=C/c1c(C)[nH]n(-c2ccc(C)cc2)c1=O,-1,0,0,·
O=C(/C=C/c1ccccc1Cl)Nc1ccc2c(c1)C(=O)NC2=O,-1,0,1,94*
Cc1occc1C(=O)N1CCN(c2ccc(Cl)c(Cl)c2)CC1,-1,0,2,75*
CC(O)C(O)C(O)C(O)/C=N/NC(=O)c1ccccc1 (configuration not stated),-1,1,1,-11
CC(C)CN(CCNC(=O)CC1Oc2ccccc2NC1=O)CC(C)C (configuration not stated),-1,0,0,72*
COc1ccc(C2CC(O)(c3ccccc3)Oc3c(C)ccc(C)c32)cc1 (configuration not stated),2,0,4,98*
CCOC(=O)C1=C(C)NC(=S)NC1c1ccc(OC(=O)c2ccco2)cc1 (configuration not stated),0,0,3,-6
CCCn1c(C(=O)OC)cc2c1ccn2-c1ccc(F)cc1,3,0,3,71*
CC(C)(C)NC(=O)C(c1ccsc1)N(CCc1ccccc1)C(=O)Cn1nnc2ccccc21 (configuration not stated),10,-1,3,95*
CCOC(=O)c1cc(-c2ccccc2)n(CCC(=O)O)c1C,-3,1,0,20
CC1CC(C)CN(c2cc3c(cc2[N+](=O)[O-])C(=O)N(c2ccccc2)C3=O)C1 (configuration not stated),16,0,6,49
O=C1CN(c2nc(-c3ccccc3)c3ccccc3n2)c2ccccc2N1,0,0,2,77*
CCOC(=O)c1c(NC(=O)c2cc(C(C)C)on2)sc(C(C)=O)c1C,4,0,1,93*
CCOc1cc(C(=O)OCC(=O)Nc2cc(C)on2)ccc1OCC(C)C,-3,1,0,94*
CC(C)(C)NC(=S)Nc1ccc(Nc2ccccc2)cc1,-3,·,2,73*
Cn1nc(C(C)(C)C)c([N+](=O)[O-])c1C(=O)Nc1ccc(Br)cc1,-3,0,0,32
O=C(CCN1C(=O)/C(=C\c2cccs2)SC1=S)NC1=NCCS1,-3,-1,2,3
CCOC(=O)c1c(C)n(C)c2cc(-c3cccc(C(F)(F)F)c3)c(O)cc12,-1,0,-1,23
CCOc1cc(NC(=S)NCCCN2CCOCC2)c(OCC)cc1NC(=O)CC(C)C,1,1,-1,13
O=S(=O)(NCCSc1ccc(Cl)cc1)c1ccc(F)cc1,0,0,-1,71*
Cc1ccc2c(COC(=O)c3n[nH]c4ccccc34)cc(=O)oc2c1,5,-2,3,50
NC(=O)CC[C@H](NC(=O)c1ccc(F)cc1)C(=O)N1CCN(Cc2ccc3c(c2)OCO3)CC1,-3,0,-1,·
SMILES,XBP1 UPR activ,Bfl-1 A1 inh,UPR CHOP act,CHOP inh
CCOc1ccc(S(=O)(=O)N2CCC(C(=O)NCCc3ccc(S(N)(=O)=O)cc3)CC2)cc1,-6,0,6,·
CCOC(=O)c1[nH]cnc1C(=O)Nc1ccccc1OC,1,-1,-1,33
CC12CCCCC1NS(=O)(=O)OC2 (configuration not stated),3,4,1,·
COc1ccc(S(=O)(=O)NC(C)C(=O)NCc2ccccn2)cc1Cl (configuration not stated),-8,1,0,·
CC(C)c1ccc(C2/C(=C(\O)c3ccc4c(c3)OCCO4)C(=O)C(=O)N2CCN2CCOCC2)cc1 (configuration not stated),-5,0,0,·
CCOc1cc(S(=O)(=O)Nc2ccc(Cl)cn2)ccc1Cl,0,0,1,20
CC1(C)Cc2c(cnn2-c2ccccc2)-c2c1c1ccccc1n2CC(O)CCl (configuration not stated),-3,0,1,94*
CC(CCc1ccccc1)NC(=O)c1ccc(NC(=O)c2ccccc2)cc1 (configuration not stated),-5,?,-2,85*
